Key:
[1] = Stability of the compound in pH 7.4 PIPES buffer assessed as compound hydrolysis at 5 to 10 mg by 31p-NMR analysis; type: physicochemical
[2] = test system: Mycobacterium tuberculosis; experiment: Inhibition of Mycobacterium tuberculosis BlaC expressed in Escherichia coli at 100 uM using nitrocefin as substrate measured at 2 mins interval for 10 mins relative to control
How it was run: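 Purified BlaC was screened against each compound at a single concentration of 100 µM, and percent inhibition was read. Each % inhibition value comes from n ≥ 4 determinations and is reported with its standard deviation.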

[3] = test system: Mycobacterium tuberculosis; experiment: Time-dependent inhibition of Mycobacterium tuberculosis BlaC expressed in Escherichia coli assessed as inactivation rate constant using nitrocefin as substrate

| SMILES | Stability [1] | inhibition [2] [%] | K [3] [min⁻¹] |
| --- | --- | --- | --- |
| N#Cc1ccc(C(=O)OP(=O)(O)OC(=O)c2ccc(C#N)cc2)cc1 | Unstable | – | – |
| COc1ccc(C(=O)OP(=O)(O)OC(=O)c2ccc(OC)cc2)cc1 | Stable | 65.5 | 0.212 |
| O=C(OP(=O)(O)OC(=O)c1ccc(-c2ccccc2)cc1)c1ccc(-c2ccccc2)cc1 | Stable | 0 | – |
| O=C(OP(=O)(O)OC(=O)c1ccc(C(F)(F)F)cc1)c1ccc(C(F)(F)F)cc1 | Stable | 42.5 | – |
| O=C(OP(=O)(O)OC(=O)c1ccc(Cl)cc1)c1ccc(Cl)cc1 | Stable | 24.8 | – |
| O=C(OP(=O)(O)OC(=O)c1ccccc1)c1ccccc1 | Stable | 52.3 | 0.324 |
| O=C(OP(=O)(O)OC(=O)c1ccc(Cl)c(Cl)c1)c1ccc(Cl)c(Cl)c1 | Stable | 20.2 | – |
| O=C(OP(=O)(O)OC(=O)c1ccc([N+](=O)[O-])cc1)c1ccc([N+](=O)[O-])cc1 | Unstable | – | – |
| O=C(OP(=O)(O)OC(=O)c1ccc(F)cc1)c1ccc(F)cc1 | Stable | 84.3 | 0.45 |
| Cc1ccc(C(=O)OP(=O)(O)OC(=O)c2ccc(C)cc2)cc1 | Stable | 41.2 | – |
